Values after ≈ are worked out from the molar mass of the structure shown.
Assays:
Assay type in all cases: functional
[1] = system: Parabacteroides merdae; assay: Antimicrobial activity against Bacteroides merdae assessed as resistant isolates by agar dilution method
Outline: (§1)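 CLSI agar dilution on enriched brucella agar (5% lysed defibrinated sheep blood, 1 μg/ml vitamin K1), plates made on test day. Log-phase inocula adjusted to 0.5 McFarland; about 10^5 CFU/spot by Steers replicator. Incubated anaerobically at 37°C for 48 h. MIC was the lowest concentration giving a marked change in growth versus the drug-free control plate. Resistance rates used CLSI anaerobe breakpoints. Controls were B. fragilis ATCC 25285 and B. thetaiotaomicron ATCC 29741.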

[2] = system: Bacteroides nordii; assay: Antimicrobial activity against Bacteroides nordii assessed as resistant isolates by agar dilution method; outline: as §1
[3] = system: Cutibacterium acnes; assay: Antimicrobial activity against Propionibacterium acnes by agar dilution method
Outline: (§2)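 Log-phase isolates were adjusted to 0.5 McFarland, and about 10^5 CFU/spot was delivered by Steers replicator. Plates were incubated anaerobically at 37°C for 48 h. MIC was the lowest concentration giving a marked growth change versus the control plate. Eubacterium lentum ATCC 43055 was the QC strain, with repeats when out of range.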

[4] = system: Bacteroides thetaiotaomicron; assay: Antimicrobial activity against Bacteroides thetaiotaomicron by agar dilution method
Outline: (§3)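 CLSI agar dilution on enriched brucella agar (5% lysed defibrinated sheep blood, 1 μg/ml vitamin K1), with drug plates made on the test day. Log-phase cells were adjusted to 0.5 McFarland, and about 10^5 CFU/spot was delivered by Steers replicator. Plates were incubated anaerobically at 37°C for 48 h. MIC was the lowest concentration giving a marked growth change versus the control plate. Controls were B. fragilis ATCC 25285 and B. thetaiotaomicron ATCC 29741.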

[5] = system: Bacteroides ovatus; assay: Antimicrobial activity against Bacteroides ovatus assessed as resistant isolates by agar dilution method; outline: as §1
[6] = system: Bacteroides eggerthii; assay: Antimicrobial activity against Bacteroides eggerthii by agar dilution method; outline: as §3
[7] = system: Anaerococcus prevotii; assay: Antimicrobial activity against Anaerococcus prevotii by agar dilution method
Outline: (§4)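 Gram-positive anaerobes were tested by CLSI agar dilution on brucella agar enriched with 5% lysed defibrinated sheep blood and 1 μg/ml vitamin K1. Inoculum was log-phase growth at 0.5 McFarland, about 10^5 CFU/spot by replicator. Incubation was anaerobic, 37°C, 48 h. MIC was the lowest concentration with a marked growth change versus the drug-free plate. Eubacterium lentum ATCC 43055 was the control, and tests were repeated if it fell outside the CLSI range.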

[8] = system: Bacteroides nordii; assay: Antimicrobial activity against Bacteroides nordii by agar dilution method; outline: as §3
[9] = system: Propionibacterium; assay: Antimicrobial activity against Propionibacterium sp. by agar dilution method; outline: as §2
[10] = system: Parabacteroides distasonis; assay: Antimicrobial activity against Bacteroides distasonis assessed as resistant isolates by agar dilution method; outline: as §1
[11] = system: Bacteroides fragilis; assay: Antimicrobial activity against Bacteroides fragilis assessed as resistant isolates by agar dilution method; outline: as §1
[12] = system: Bacteroides ovatus; assay: Antimicrobial activity against Bacteroides ovatus by agar dilution method; outline: as §3
[13] = system: Bacteroides uniformis; assay: Antimicrobial activity against Bacteroides uniformis by agar dilution method; outline: as §3
[14] = system: Propionibacterium; assay: Antimicrobial activity against Propionibacterium sp. assessed as resistant isolates by agar dilution method
Outline: (§5)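 Agar dilution following CLSI on brucella agar with 5% lysed defibrinated sheep blood and 1 μg/ml vitamin K1, plates made on test day. Log-phase cells at 0.5 McFarland, about 10^5 CFU/spot by Steers replicator, 48 h anaerobic at 37°C. MIC read as the lowest concentration causing a marked growth change versus control. Resistance counted by CLSI anaerobe breakpoints. Eubacterium lentum ATCC 43055 served as control.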

[15] = system: Parabacteroides merdae; assay: Antimicrobial activity against Bacteroides merdae by agar dilution method; outline: as §3
[16] = system: Bacteroides thetaiotaomicron; assay: Antimicrobial activity against Bacteroides thetaiotaomicron assessed as resistant isolates by agar dilution method; outline: as §1
[17] = system: Bacteroides uniformis; assay: Antimicrobial activity against Bacteroides uniformis assessed as resistant isolates by agar dilution method; outline: as §1
[18] = system: Peptostreptococcus sp.; assay: Antimicrobial activity against Peptostreptococcus sp. by agar dilution method; outline: as §2
[19] = system: Finegoldia magna; assay: Antimicrobial activity against Finegoldia magna assessed as resistant isolates by agar dilution method; outline: as §5
[20] = system: Bacteroides caccae; assay: Antimicrobial activity against Bacteroides caccae by agar dilution method; outline: as §3
[21] = system: Bacteroides fragilis; assay: Antimicrobial activity against Bacteroides fragilis by agar dilution method; outline: as §3
[22] = system: Phocaeicola vulgatus; assay: Antimicrobial activity against Bacteroides vulgatus by agar dilution method; outline: as §3
[23] = system: Bacteroides caccae; assay: Antimicrobial activity against Bacteroides caccae assessed as resistant isolates by agar dilution method; outline: as §1
[24] = system: Peptoniphilus asaccharolyticus; assay: Antimicrobial activity against Peptoniphilus asaccharolyticus assessed as resistant isolates by agar dilution method; details: pooled result: one value given for 4 cell lines, strains, targets or settings; outline: as §5
[25] = system: Parabacteroides distasonis; assay: Antimicrobial activity against Bacteroides distasonis by agar dilution method; outline: as §3
[26] = system: Cutibacterium acnes; assay: Antimicrobial activity against Propionibacterium acnes assessed as resistant isolates by agar dilution method; outline: as §5
[27] = system: Bacteroides eggerthii; assay: Antimicrobial activity against Bacteroides eggerthii assessed as resistant isolates by agar dilution method; outline: as §1
[28] = system: Phocaeicola vulgatus; assay: Antimicrobial activity against Bacteroides vulgatus assessed as resistant isolates by agar dilution method; outline: as §1
[29] = system: Clostridioides difficile; assay: Antimicrobial activity against Clostridium difficile by agar dilution method
[30] = system: Clostridium tertium; assay: Antimicrobial activity against Clostridium tertium by agar dilution method
[31] = system: [Clostridium] innocuum; assay: Antimicrobial activity against Clostridium innocuum assessed as resistant isolates by agar dilution method; details: pooled result: one value given for 4 cell lines, strains, targets or settings
[32] = system: Finegoldia magna; assay: Antimicrobial activity against Finegoldia magna by agar dilution method; outline: as §4
[33] = system: Clostridium perfringens; assay: Antimicrobial activity against Clostridium perfringens by agar dilution method
[34] = system: Peptoniphilus asaccharolyticus; assay: Antimicrobial activity against Peptoniphilus asaccharolyticus by agar dilution method; outline: as §4
[35] = system: Clostridium subterminale; assay: Antimicrobial activity against Clostridium subterminale by agar dilution method
[36] = system: Clostridium paraputrificum; assay: Antimicrobial activity against Clostridium paraputrificum by agar dilution method
[37] = system: Parvimonas micra; assay: Antimicrobial activity against Micromonas micros by agar dilution method; outline: as §4
[38] = system: [Clostridium] innocuum; assay: Antimicrobial activity against Clostridium innocuum by agar dilution method

Question: How did the Activity [1] turn out when `COc1c(N2C[C@@H]3CCCN[C@@H]3C2)c(F)cc2c(=O)c(C(=O)O)cn(C3CC3)c12` [MOXIFLOXACIN] was run?
Answer: 40%

Question: What about the Activity [2] of the same compound?
Answer: 40%

Question: What about the MIC50 [3] of the same compound?
Answer: 0.25 µg/mL (≈ 0.623 µM)

Question: What about the MIC90 [3] of the same compound?
Answer: 0.5 µg/mL (≈ 1.25 µM)

Question: And the MIC50 [4]?
Answer: 4 µg/mL (≈ 9.96 µM)

Question: And the MIC90 [4]?
Answer: 32 µg/mL (≈ 79.7 µM)

Question: What about the Activity [5] of the same compound?
Answer: 40%

Question: And the MIC50 [6]?
Answer: 2 µg/mL (≈ 4.98 µM)

Question: What about the MIC90 [6] of the same compound?
Answer: 16 µg/mL (≈ 39.9 µM)

Question: What about the MIC50 [7] of the same compound?
Answer: 0.5 µg/mL (≈ 1.25 µM)

Question: And the MIC90 [7]?
Answer: 16 µg/mL (≈ 39.9 µM)

Question: And the MIC50 [8]?
Answer: 2 µg/mL (≈ 4.98 µM)

Question: What about the MIC90 [8] of the same compound?
Answer: 16 µg/mL (≈ 39.9 µM)

Question: And the MIC [9]?
Answer: 0.25 µg/mL (≈ 0.623 µM)

Question: And the MIC50 [9]?
Answer: 0.25 µg/mL (≈ 0.623 µM)

Question: And the MIC90 [9]?
Answer: 0.5 µg/mL (≈ 1.25 µM)

Question: What about the Activity [10] of the same compound?
Answer: 53.3%

Question: And the Activity [11]?
Answer: 29.3%

Question: What about the MIC50 [12] of the same compound?
Answer: 2 µg/mL (≈ 4.98 µM)

Question: What about the MIC90 [12] of the same compound?
Answer: 32 µg/mL (≈ 79.7 µM)

Question: And the MIC50 [13]?
Answer: 4 µg/mL (≈ 9.96 µM)

Question: And the MIC90 [13]?
Answer: 64 µg/mL (≈ 159 µM)

Question: What about the Activity [14] of the same compound?
Answer: 0%

Question: What about the MIC50 [15] of the same compound?
Answer: 2 µg/mL (≈ 4.98 µM)

Question: What about the MIC90 [15] of the same compound?
Answer: 16 µg/mL (≈ 39.9 µM)

Question: What about the Activity [16] of the same compound?
Answer: 30.8%

Question: What about the Activity [17] of the same compound?
Answer: 14.3%

Question: What about the MIC50 [18] of the same compound?
Answer: 0.5 µg/mL (≈ 1.25 µM)

Question: What about the MIC90 [18] of the same compound?
Answer: 16 µg/mL (≈ 39.9 µM)

Question: What about the Activity [19] of the same compound?
Answer: 40%

Question: And the MIC50 [20]?
Answer: 4 µg/mL (≈ 9.96 µM)

Question: What about the MIC90 [20] of the same compound?
Answer: 16 µg/mL (≈ 39.9 µM)

Question: And the MIC50 [21]?
Answer: 1 µg/mL (≈ 2.49 µM)

Question: And the MIC90 [21]?
Answer: 8 µg/mL (≈ 19.9 µM)

Question: And the MIC50 [22]?
Answer: 8 µg/mL (≈ 19.9 µM)

Question: And the MIC90 [22]?
Answer: 64 µg/mL (≈ 159 µM)

Question: And the Activity [23]?
Answer: 50%

Question: And the Activity [24]?
Answer: 14.8%

Question: And the MIC50 [25]?
Answer: 8 µg/mL (≈ 19.9 µM)

Question: And the MIC90 [25]?
Answer: 16 µg/mL (≈ 39.9 µM)

Question: And the Activity [26]?
Answer: 0%

Question: What about the Activity [27] of the same compound?
Answer: 40%

Question: What about the Activity [28] of the same compound?
Answer: 48.4%

Question: `CN[C@H](CC(C)C)C(=O)N[C@H]1C(=O)N[C@@H](CC(N)=O)C(=O)N[C@H]2C(=O)N[C@H]3C(=O)N[C@H](C(=O)N[C@H](C(=O)O)c4cc(O)cc(O)c4-c4cc3ccc4O)[C@H](O)c3ccc(c(Cl)c3)Oc3cc2cc(c3O[C@@H]2O[C@H](CO)[C@@H](O)[C@H](O)[C@H]2O[C@H]2C[C@](C)(N)[C@H](O)[C@H](C)O2)Oc2ccc(cc2Cl)[C@H]1O` [VANCOMYCIN] was tested. Which MIC [3] did it give?
Answer: 1 µg/mL (≈ 0.69 µM)

Question: And the MIC50 [3]?
Answer: 1 µg/mL (≈ 0.69 µM)

Question: And the MIC90 [3]?
Answer: 1 µg/mL (≈ 0.69 µM)

Question: What about the MIC [29] of the same compound?
Answer: 1 µg/mL (≈ 0.69 µM)

Question: What about the MIC50 [30] of the same compound?
Answer: 8 µg/mL (≈ 5.52 µM)

Question: And the MIC90 [30]?
Answer: 16 µg/mL (≈ 11 µM)

Question: And the Activity [31]?
Answer: 0%

Question: What about the MIC50 [32] of the same compound?
Answer: 1 µg/mL (≈ 0.69 µM)

Question: What about the MIC90 [32] of the same compound?
Answer: 1 µg/mL (≈ 0.69 µM)

Question: What about the MIC [33] of the same compound?
Answer: 1 µg/mL (≈ 0.69 µM)

Question: What about the MIC50 [33] of the same compound?
Answer: 1 µg/mL (≈ 0.69 µM)

Question: And the MIC90 [33]?
Answer: 2 µg/mL (≈ 1.38 µM)

Question: What about the MIC50 [34] of the same compound?
Answer: 1 µg/mL (≈ 0.69 µM)

Question: What about the MIC90 [34] of the same compound?
Answer: 2 µg/mL (≈ 1.38 µM)

Question: And the MIC50 [35]?
Answer: 8 µg/mL (≈ 5.52 µM)

Question: What about the MIC90 [35] of the same compound?
Answer: 16 µg/mL (≈ 11 µM)

Question: And the MIC50 [7]?
Answer: 1 µg/mL (≈ 0.69 µM)

Question: What about the MIC90 [7] of the same compound?
Answer: 2 µg/mL (≈ 1.38 µM)

Question: What about the MIC [9] of the same compound?
Answer: 1 µg/mL (≈ 0.69 µM)

Question: What about the MIC50 [9] of the same compound?
Answer: 1 µg/mL (≈ 0.69 µM)

Question: What about the MIC90 [9] of the same compound?
Answer: 1 µg/mL (≈ 0.69 µM)

Question: And the Activity [14]?
Answer: 0%

Question: What about the MIC50 [18] of the same compound?
Answer: 1 µg/mL (≈ 0.69 µM)

Question: What about the MIC90 [18] of the same compound?
Answer: 2 µg/mL (≈ 1.38 µM)

Question: What about the MIC50 [36] of the same compound?
Answer: 8 µg/mL (≈ 5.52 µM)

Question: What about the MIC90 [36] of the same compound?
Answer: 16 µg/mL (≈ 11 µM)

Question: What about the Activity [19] of the same compound?
Answer: 0%

Question: And the MIC50 [37]?
Answer: 1 µg/mL (≈ 0.69 µM)

Question: And the MIC90 [37]?
Answer: 2 µg/mL (≈ 1.38 µM)

Question: And the Activity [24]?
Answer: 2.4%

Question: And the MIC50 [38]?
Answer: 8 µg/mL (≈ 5.52 µM)

Question: And the MIC90 [38]?
Answer: 16 µg/mL (≈ 11 µM)

Question: What about the Activity [26] of the same compound?
Answer: 0%

From ChEMBL document CHEMBL1275561, “In vitro activities of doripenem, a new broad-spectrum carbapenem, against recently collected clinical anaerobic isolates, with emphasis on the Bacteroides fragilis group” (2008)
